The text below walks through data of PubChem BioAssay AID2341 (Sanford-Burnham Center for Chemical Genomics, 2010).

The target in the assay is Cannabinoid receptor 1 (Homo sapiens) (UniProt P21554). As to the kind of experiment: CB1 receptor agonists, beta-arrestin translocation, SAR follow-up, imaging, U2OS cells, beta-arrestin-GFP, powder samples (AID 2341). Summed up: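 System: U2OS cells stably co-expressing human CB1 and β-arrestin-GFP | Buffer or medium: Serum-free MEM during compound exposure | Dosing: Ten-point series, 62 nM to 32 µM, 0.31% DMSO | Timing: 60 min compound treatment, 37 °C | Replication: Duplicate wells per dose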

The source made the active and inactive calls.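 Rule for the calls: active = half-maximal potency under 10 µM when retested across doses; inactive = the rest.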

Chain of Cannabinoid receptor 1 (Homo sapiens) (P21554 whole entry, looked up): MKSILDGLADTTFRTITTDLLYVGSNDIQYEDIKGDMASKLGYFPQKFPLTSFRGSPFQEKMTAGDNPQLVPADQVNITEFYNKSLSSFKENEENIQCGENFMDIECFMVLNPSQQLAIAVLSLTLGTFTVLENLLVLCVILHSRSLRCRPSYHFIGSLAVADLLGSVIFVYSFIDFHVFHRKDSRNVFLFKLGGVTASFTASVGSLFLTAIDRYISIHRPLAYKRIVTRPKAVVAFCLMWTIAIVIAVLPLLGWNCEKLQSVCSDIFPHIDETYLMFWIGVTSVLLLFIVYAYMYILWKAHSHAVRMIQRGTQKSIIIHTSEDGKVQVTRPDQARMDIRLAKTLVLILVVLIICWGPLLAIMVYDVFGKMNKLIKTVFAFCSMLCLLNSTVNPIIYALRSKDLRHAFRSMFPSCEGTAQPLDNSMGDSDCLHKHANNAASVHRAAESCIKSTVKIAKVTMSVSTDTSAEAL

Consider `COc1ccc2cc(C)c3nnc(SCC(=O)Nc4nc(-c5ccc(F)cc5)cs4)n3c2c1`, for which the EC50 (as a rule, the concentration needed to bring the measured effect to its halfway point) is > 32 µM (inactive).
Regarding `COc1ccccc1/C=C/C(=O)NC(=S)Nc1ccc(S(=O)(=O)N(C)c2ccccc2)cc1`, the EC50 was > 32 µM (inactive).
The same measure for `CC(Sc1nc2cc(Cl)ccc2s1)C(=O)Nc1cccc(S(=O)(=O)N2CCOCC2)c1` (stereo unspecified): > 32 µM (inactive); for `COc1ccc(S(=O)(=O)N2CCOCC2)cc1NC(=O)c1cc2c(s1)CCCC2`: > 32 µM (inactive).
On to `COc1cc2c(cc1NC(=O)C(C)Sc1ccc(NC(C)=O)cc1)oc1ccccc12` (stereo unspecified), for which the EC50 is > 32 µM (inactive).
In the case of `CC(C)=CC(=O)Nc1ccc(OCc2ccccc2)cc1`, the EC50 is > 32 µM (inactive).
In the case of `CN(C)S(=O)(=O)c1ccc(N2CCCC2)c(C(=O)N2CCN(c3ccc([N+](=O)[O-])cc3)CC2)c1`, the EC50 was > 32 µM (inactive).
As for `Cc1cccc(N2CCN(C(=O)c3cc(S(=O)(=O)N(C)C)ccc3N3CCCC3)CC2)c1C`, the EC50 was > 32 µM (inactive).
Next, `CCCN(CCC)Cc1c(C(=O)NN=C/C(C)=C\c2ccccc2)nnn1-c1nonc1N`: > 32 µM (inactive).
`O=C(CSc1nc2ccccc2s1)N1c2ccccc2Sc2ccc(Cl)cc21`: the EC50 is > 32 µM (inactive).
Regarding `CCCN(CCC)Cc1c(C(=O)NN=Cc2c[nH]c3ccccc23)nnn1-c1nonc1N`, the EC50 was > 32 µM (inactive).
As for `CCCN(CCC)Cc1c(C(=O)NN=C/C(C)=C\c2ccco2)nnn1-c1nonc1N`, the EC50 was > 32 µM (inactive).
On to `COc1ccc2c(c1)cc(C)c1nnc(SCC(=O)N(C)c3nc(-c4ccccc4)cs3)n12`, for which the EC50 is > 32 µM (inactive).
Take `CC(C)Oc1ccc(S(=O)(=O)N2CCOCC2)cc1NC(=O)c1ccc(N2CCCC2=O)cc1`: the EC50 was > 32 µM (inactive).
As for `CC(C)NS(=O)(=O)c1ccc(NC(=S)NC(=O)c2ccc(-c3ccccc3)cc2)cc1`, the EC50 was > 32 µM (inactive).
Take `O=C(CSc1nc2ccccc2s1)N1c2ccccc2Sc2ccc(C(F)(F)F)cc21`: the EC50 is > 32 µM (inactive).
As to `C=CCN(CC=C)S(=O)(=O)c1ccc(NC(=S)NC(=O)c2ccc(-c3ccccc3)cc2)cc1`, the EC50 was > 32 µM (inactive).
In the case of `COc1ccc(-c2csc(NC(=O)CSc3nnc4c(C)cc5ccccc5n34)n2)cc1`, the EC50 is > 32 µM (inactive).
With `COc1cc2c(cc1NC(=O)CSc1ccccc1)oc1ccccc12`, the EC50 was > 32 µM (inactive).
As for `C/C(C=NNC(=O)c1nnn(-c2nonc2N)c1CN1CCC(C)CC1)=C/c1ccccc1`, the EC50 was > 32 µM (inactive).
Regarding `Cc1occc1C(=O)Nc1ccc(OCc2ccccc2)cc1`, the EC50 was > 32 µM (inactive).
